Compound activity (PubChem BioAssay)
The entries come from a sample that favours hits as a whole.
UPR XBP1 act: adaptive UPR (XBP1) activation | CHO-XBP1 luciferase reporter, IRE1-XBP1 UPR activation, luminescence; percent of tunicamycin response, DMSO as zero | 0.33% of 330,000 active | AID 463104 | activation, % at 20 µM;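 active means versus positive control, 20 µM dose yields 30% or more activation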;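 further: 100% = tunicamycin at 10 µg/mL and 0% = DMSO only wells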
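Assay system: CHO-XBP1 luciferase reporter cells; Schedule: 6 h treatment, 37 °C; Detection: glow luminescence from Steady-Glo reagent; Benchmarks: high control tunicamycin 10 µg/mL final, low control DMSO vehicle only.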
UCH37 DUB inh: blocks the human deubiquitinase UCH37 | inhibition, % (test concentration not listed) | AID 588478 | Q9Y5K5 | 0.33% of 330,000 active | purified proteasome/UCH37, Ub-AMC cleavage fluorescence;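 active means mean inhibition over replicate wells above about 20%, limit read from the data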;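 further: 0% = compound-free wells with enzyme and 100% = wells lacking proteasome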
Target sequence (Q9Y5K5 whole entry, looked up): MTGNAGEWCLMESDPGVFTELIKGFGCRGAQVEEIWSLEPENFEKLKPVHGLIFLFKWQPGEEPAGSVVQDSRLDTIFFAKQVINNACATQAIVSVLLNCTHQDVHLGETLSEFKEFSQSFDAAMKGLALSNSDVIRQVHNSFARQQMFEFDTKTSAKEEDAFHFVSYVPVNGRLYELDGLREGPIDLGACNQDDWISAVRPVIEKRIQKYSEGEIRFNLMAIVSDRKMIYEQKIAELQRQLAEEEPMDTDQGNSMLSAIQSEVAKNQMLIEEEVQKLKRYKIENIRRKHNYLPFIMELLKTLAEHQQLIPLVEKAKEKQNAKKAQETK
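System: Proteasome-associated human UCH37 deubiquitinase; Input: 0.15 nM proteasome in added enzyme buffer; Also added: Ub-AMC substrate from 1 µM stock; Incubation: 30 min compound-proteasome preincubation then 25 min substrate reaction, room temperature; Detection: fluorescence, ex 355 nm, em 460 nm; Read-out: % inhibition of Ub-AMC cleavage fluorescence; Benchmarks: no-proteasome and no-compound wells.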
Fh CTSL1 inh: counter-screen for PFM18AAP inhibitors: inhibitors of F. hepatica cathepsin L1 | recombinant F. hepatica cathepsin L1, Z-Leu-Arg-MCA fluorescence | inhibition, % at 5.96 µM | 0.49% of 300,000 active;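 active means inhibition above the mean of all tested compounds plus 3 SD, set per screening campaign, cut at about 17% in these data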;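 further: 0% = plate median of test compound wells and 100% = 1 µM Z-Phe-Ala-diazomethylketone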
CHOP UPR activ: activators of apoptotic arm of unfolded protein response (CHOP). CHO-CHOP luciferase reporter, UPR activation, luminescence; percent of tunicamycin response over DMSO baseline. activation, % at 10 µM. 0.34% of 330,000 active;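 active means at 10 µM dose, activation of 40% or more, normalized to positive control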;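 further: 100% = tunicamycin at 10 µg/mL and 0% = DMSO alone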
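Test system: CHO CHOP reporter cells. Input: 500 CHO-CHOP cells per well. Medium: F12 with 10% FBS. Technique: luciferase luminescence. Measure: percent activation relative to tunicamycin control. Dosing: 10 µM compound, 0.5% DMSO. Timing: 16-18 h cell attachment, then 6 h compound exposure, 37 °C.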
CHOP inh: CHOP inhibition in unfolded protein response. CHO-K1 CHOP-promoter luciferase, tunicamycin-induced, 15-18 h. inhibition, % at 10 µM. 3.8% of 220,000 active;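 active means compounds that reduced the stress-induced luciferase reporter signal by more than about 70% of percent inhibition, limit read from the data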;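 further: 0% = tunicamycin plus vehicle and 100% = wells without tunicamycin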
* marks the source's active call; other numbers are inactive results; ! = not active in a repeat.

COc1ccc(C(=O)Nc2ccccc2C(=O)N(Cc2ccco2)C(C(N)=O)C(C)C)cc1 (stereo unspecified) was read as UPR XBP1 act -0.1, UCH37 DUB inh 3.4, Fh CTSL1 inh 38.0*, CHOP UPR activ 1.7 and CHOP inh -45.1.
O=C(c1ccc(COc2ccccc2Cl)o1)N1CCN(c2ccccc2)CC1 was read as UPR XBP1 act -4.2, UCH37 DUB inh 2.5, Fh CTSL1 inh 4.4, CHOP UPR activ 0.4 and CHOP inh 57.8.
`O=C(CN1CCCCC1)Nc1cccc(Oc2ccccc2)c1` gave UPR XBP1 act 1.7, UCH37 DUB inh 2.9, Fh CTSL1 inh 0.4, CHOP UPR activ -2.7 and CHOP inh 36.0.
C=CCn1c(O)c(N=NC(=S)Nc2ccccc2F)c2ccccc21 was read as UPR XBP1 act 2.7, UCH37 DUB inh 3.8, Fh CTSL1 inh -1.9, CHOP UPR activ 18.8 and CHOP inh -74.8.
For O=C(CN1CCN(c2ccccc2)CC1)Nc1ccc(OCc2ccccc2)cc1 the results were UPR XBP1 act -0.5, UCH37 DUB inh 4.6, Fh CTSL1 inh 0.7, CHOP UPR activ -2.6 and CHOP inh 86.1*.
For CCCCC(=O)Nc1nn(C)c2nc3c(C)cccc3cc12 the results were UPR XBP1 act -1.6, UCH37 DUB inh -1.0, Fh CTSL1 inh 2.4, CHOP UPR activ -0.2 and CHOP inh 76.3*.
For COc1ccc(N(CC(=O)NN=Cc2ccc(OC3CSC3)cc2)S(=O)(=O)c2ccccc2)cc1 the results were UCH37 DUB inh 1.8.
O=C(c1cccc(F)c1)N1CCN(c2cc(N3CCCCC3)c(F)cc2[N+](=O)[O-])CC1 was read as UPR XBP1 act -2.0, UCH37 DUB inh 3.5, Fh CTSL1 inh 1.0, CHOP UPR activ 0.8 and CHOP inh 73.2*.
`O=c1cnnc(NN=Cc2cccs2)[nH]1` gave UCH37 DUB inh 8.4.
CCCCNC(=S)N(C)/N=C/c1c(C)[nH]c2ccccc12 was read as UPR XBP1 act -0.6, Fh CTSL1 inh 9.4, CHOP UPR activ 2.8 and CHOP inh 72.4*.
For COCCN1CCN(c2cc(-c3ccccc3)nc3cc(-c4cccc(F)c4)nn23)CC1 the results were UPR XBP1 act -0.3, UCH37 DUB inh -176.8, Fh CTSL1 inh 4.5, CHOP UPR activ 5.5 and CHOP inh 80.3*.
Screening CCCSc1nc(N2CCOCC2)c2c(c1C#N)CC(C)(C)SC2 returned UPR XBP1 act -4.7, UCH37 DUB inh 3.8, Fh CTSL1 inh -6.8, CHOP UPR activ -1.5 and CHOP inh 78.4*.
Screening Cc1cccc(C)c1NC(=O)C1CCCN1S(=O)(=O)c1ccc(-c2ccc(=O)[nH]n2)s1 (stereo unspecified) returned UPR XBP1 act -1.2, UCH37 DUB inh 4.5, Fh CTSL1 inh 28.1* and CHOP UPR activ -2.5.
For Cc1c(C(=O)NN=Cc2cccs2)nnn1-c1nonc1N the results were UCH37 DUB inh 3.7.
For COc1ccccc1C(=O)NC(CCSC)C(=O)NCC(c1ccco1)N(C)C (stereo unspecified) the results were UPR XBP1 act -1.1, UCH37 DUB inh -4.0, Fh CTSL1 inh 27.4*, CHOP UPR activ -0.1 and CHOP inh -28.9.
Screening Cc1nn(C)c(C)c1NC(=O)CSc1nc(-c2ccccc2Cl)nc2c1cnn2-c1ccccc1 returned UPR XBP1 act -0.7, UCH37 DUB inh -0.6, Fh CTSL1 inh 0.1, CHOP UPR activ 0.3 and CHOP inh 18.6.
`CC1CCN(C(=O)COC(=O)c2ccc([N+](=O)[O-])o2)CC1` gave UPR XBP1 act 2.5, UCH37 DUB inh 16.2 and CHOP UPR activ 0.5.
Cn1c2ccccc2n2c(=O)c(Cl)c(-c3ccccc3)c(C#N)c12 was read as UPR XBP1 act 14.7, UCH37 DUB inh -1.1, Fh CTSL1 inh 3.3, CHOP UPR activ 3.4 and CHOP inh 72.9*.
Cc1ccc(NC(=O)c2ccc(F)cc2F)cc1 was read as UPR XBP1 act -2.8, UCH37 DUB inh 0.3, Fh CTSL1 inh 4.3 and CHOP UPR activ 4.7.
Screening CCOc1ccc(NC(=S)Nc2ccc3nsnc3c2)cc1 returned UPR XBP1 act 1.1, UCH37 DUB inh 13.9, Fh CTSL1 inh 109.8*, CHOP UPR activ 1.6 and CHOP inh -0.6.
COc1ccc(Cn2c(O)c(C=Nc3ccc(O)cc3)c3ccccc3c2=O)cc1 was read as UPR XBP1 act 1.3, UCH37 DUB inh -7.2, Fh CTSL1 inh 2.5, CHOP UPR activ -1.6 and CHOP inh 85.4*.
For Cc1cccc(NC(=O)CSc2nnc(-c3cc(C)n(-c4ccccc4)c3C)o2)c1C the results were UPR XBP1 act -5.2, UCH37 DUB inh 2.9, Fh CTSL1 inh 0.7, CHOP UPR activ -7.1 and CHOP inh 90.8*.
Screening O=C(NN=Cc1ccco1)C1CC1c1ccccc1 (stereo unspecified) returned UCH37 DUB inh 4.2.
`O=C(/C=C/c1ccc([N+](=O)[O-])cc1)NCc1ccccn1` gave UPR XBP1 act -2.8, UCH37 DUB inh 8.3, Fh CTSL1 inh 4.8, CHOP UPR activ 1.2 and CHOP inh -13.0.
Screening Cc1ccc(C(=O)c2cc(C)sc2NC(=O)CN2CCN(C(=O)c3ccco3)CC2)cc1 returned UPR XBP1 act 6.3, UCH37 DUB inh 6.4, Fh CTSL1 inh 3.7, CHOP UPR activ 3.2 and CHOP inh 81.5*.
`O=C(CSc1nc2ccccc2o1)Nc1nc2ccc(Br)cc2s1` gave UPR XBP1 act 3.4, UCH37 DUB inh -0.5, Fh CTSL1 inh -1.3, CHOP UPR activ 2.3 and CHOP inh 92.9*.
Screening CCn1cc(CN2CCc3c([nH]c4ccccc34)C2c2ccc(F)c(OC)c2)c(C)n1 (stereo unspecified) returned UPR XBP1 act -3.2, UCH37 DUB inh -20.4, Fh CTSL1 inh 1.7, CHOP UPR activ -0.6 and CHOP inh 70.3*.
Screening Cc1cc(=O)oc2cc(OCC(=O)NN=Cc3ccccc3[N+](=O)[O-])ccc12 returned UCH37 DUB inh 0.8.
`COC(=O)NN=Cc1cc([N+](=O)[O-])cc(Br)c1O` gave UCH37 DUB inh 4.8.
Screening Cc1ccc(CN(C(=O)Cc2cccs2)C(C(=O)NC2CCCC2)c2ccncc2)cc1 (stereo unspecified) returned UPR XBP1 act -1.7, UCH37 DUB inh 1.1, Fh CTSL1 inh 4.1, CHOP UPR activ -1.4 and CHOP inh 20.9.
For O=C(N/N=C/c1ccc(Cl)cc1Cl)C1CCN(c2ncc(C(F)(F)F)cc2Cl)CC1 the results were CHOP inh 96.0*.
For CN1CCN(CCCN2c3ccccc3Sc3ccc(C(F)(F)F)cc32)CC1 the results were UPR XBP1 act -0.7, UCH37 DUB inh 0.5, Fh CTSL1 inh 3.9, CHOP UPR activ -0.8 and CHOP inh 95.9*!.
For CSC1=NCCCN1C(=O)c1c(-c2ccccc2Cl)noc1C the results were UPR XBP1 act -0.4, UCH37 DUB inh 0.6, Fh CTSL1 inh -2.1, CHOP UPR activ -2.6 and CHOP inh 12.5.
For COc1ccc(C(=O)NC(C)c2ccccc2)cc1Br (stereo unspecified) the results were UPR XBP1 act -5.1, UCH37 DUB inh 1.1, Fh CTSL1 inh 0.1, CHOP UPR activ -1.8 and CHOP inh 7.8.
